In publication PMC4972181 (Journal of medicinal chemistry, 2015):
Like-named read-outs stand apart in the source and are kept apart here.

Tests used:
[1] = system: INSR minigene exon 11 splicing in HeLa cells expressing CUG960; format: cell-based, human; settings: for INSR mis-splicing rescue (in words): HeLa cells, CUG960 + INSR minigene
[2] = Flow cytometry cell viability assay with propidium iodide in the DM1 cell model; settings: human, HeLa cells, DM1 cell model (transfected)
[3] = system: CUG: MBNL nuclear foci in HeLa cells transfected with CUG960; assay: Fluorescent microscopy of CUG RNA nuclear foci and MBNL1 localization; format: cell-based, human; settings: for Effect on ribonuclear foci (in words): 50 μM pentamidine or 80 μM compound 13
[4] = system: Atp2a1 exon 22 splicing; assay: HSALR DM1 mouse model, Atp2a1 splicing in quadriceps muscle; format: in vivo; settings: HSALR mice, wild type 100 ± 0.2 %, HSALR 28 ± 2 %
Summary of the method: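 Homozygous, gender-matched HSALR transgenic mice aged 10–14 wks received the test compound in 5% glucose solution by daily intraperitoneal injection for 7 d. Controls received 5% glucose injections. Mice were killed 1 d after the last dose and quadriceps was taken. RNA was reverse transcribed, PCR-amplified and run on agarose gels read by fluorimager. Inclusion was scored per individual mouse.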

[5] = system: INSR minigene exon 11 splicing in HeLa cells without CUG960; assay: Control splicing experiment, INSR minigene in the absence of transfected CUG960; format: cell-based, human; settings: 80 μM; untreated range ~70% to ~80 %
[6] = system: TNNT2 minigene exon 5 splicing in HeLa cells expressing CUG960; assay: HeLa cell DM1 splicing assay, TNNT2 minigene co-transfected with CUG960; format: cell-based, human
[7] = Toxicity observed in treated HSALR mice; format: in vivo, mouse; settings: 10 and 20 mg/kg daily i.p. for 7 d
[8] = in vitro; settings: human

SMILES: N=C(N)c1ccc(OCCCCc2ccccc2)cc1 [Compound 2b]
- INSR mis-splicing rescue (in words) [1]: little rescue was observed by 20 μM

SMILES: N=C(N)c1ccc(OCCCCCCCOc2ccc(C(=N)N)cc2)cc1 [Heptamidine, heptamidine]
- IC50 at 18 h [2]: 15 ± 0.46 µM

SMILES: N=C(N)c1ccc(-c2ccc(-c3ccc(C(=N)N)cc3)o2)cc1 [Compound 13, furamidine]
- Effect on ribonuclear foci (in words) [3]: significant reduction of ribonuclear foci
- Reduction of nuclear foci per cell ([3]; 80 μM, vs transfected controls, n = 121, p < 0.05): 89%
- Atp2a1 exon 22 inclusion ([4]; 10 mg/kg daily i.p. 7 days): 64 ± 4%
- Atp2a1 exon 22 inclusion ([4]; 20 mg/kg daily i.p. 7 days): 83 ± 4%
- INSR exon 11 inclusion in the absence of CUG960 [5]: 81± 4%
- Concentration by which full TNNT2 mis-splicing reversal was achieved [6]: ≤ 80 µM
- Toxicity in mice (in words) [7]: No toxicity was observed over the concentration range tested
- Toxicity observed in the cell splicing assay (in words) ([1]; HeLa DM1 cell model, qualitative): non-toxic over the range of rescue

SMILES: N=C(N)c1ccc(OCCCCCOc2ccc(C(=N)N)cc2)cc1 [Pentamidine, pentamidine, reference compound]
- Effect on ribonuclear foci (in words) [3]: significant reduction of ribonuclear foci
- IC50 at 18 h [8]: 64 ± 12 µM

SMILES: N=C(N)c1cccc(OCCCCCCCOc2cccc(C(=N)N)c2)c1 [Compound 4]
- Toxicity observed in the cell splicing assay (in words) [1]: very toxic over the range tested
- INSR mis-splicing rescue (in words) [1]: almost complete dose-dependent mis-splicing rescue at 25 μM

SMILES: N=C(N)c1ccc(OCCCOc2ccccc2)cc1 [Compound 2a]
- INSR mis-splicing rescue (in words) [1]: dose-dependent rescue of mis-splicing through 60 μM
